System: U2OS
Assay: Multiplex assay against U2OS
Type: toxicity, cell-based
Settings: human
Summary of the method: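 At seeding, live cells were stained with Hoechst33342, BioTracker Green Microtubule Cytoskeleton Dye, MitoTracker Red and Annexin V Alexa Fluor 680. After compound addition they were imaged on a CQ1 microscope at 37°C and 5% CO2, and CellPathfinder machine-learning gating sorted them into Hoechst high-intensity objects or normal cells, with normal cells further split into healthy, pyknosed or fragmented nuclei and pyknosed cells into mitotic or apoptotic. Tubulin, mitochondrial-mass and membrane-permeability phenotypes are given as per cents of cells with healthy nuclei.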

[1] = 12 h, 1 µM, compound concentration 1 uM, replicate 1
[2] = 12 h, 1 µM, compound concentration 1 uM, replicate 2
[3] = 12 h, 10 µM, compound concentration 10 uM, replicate 1
[4] = 12 h, 10 µM, compound concentration 10 uM, replicate 2
[5] = 24 h, 1 µM, compound concentration 1 uM, replicate 1
[6] = 24 h, 1 µM, compound concentration 1 uM, replicate 2
[7] = 24 h, 10 µM, compound concentration 10 uM, replicate 1
[8] = 24 h, 10 µM, compound concentration 10 uM, replicate 2
[9] = 48 h, 1 µM, compound concentration 1 uM, replicate 1
[10] = 48 h, 1 µM, compound concentration 1 uM, replicate 2
[11] = 48 h, 10 µM, compound concentration 10 uM, replicate 1
[12] = 48 h, 10 µM, compound concentration 10 uM, replicate 2

CC(C)(C)c1ccc(S(=O)(=O)Nc2ccc(Cl)cc2C(=O)c2cc[n+]([O-])cc2)cc1 [VERCIRNON]
Population Apoptotic (%) [1]: 77%
Population Fragmented Nuclei (%) [1]: 28%
Population Healthy Nuclei (%) [1]: 61%
Population Hoechst High Intensity Objects (%) [1]: 1%
Population Membrane Permeable-Phenotype (%) [1]: 8%
Population Mitochondria Different-Phenotype (%) [1]: 5%
Population Mitotic Cells (%) [1]: 22%
Population Normal (%) [1]: 98%
Population Pyknosed Nuclei (%) [1]: 10%
Population Tubulin-Different-Phenotype (%) [1]: 4%
Total Cell Count [1]: 307
Population Apoptotic (%) [2]: 100%
Population Fragmented Nuclei (%) [2]: 15%
Population Healthy Nuclei (%) [2]: 79%
Population Hoechst High Intensity Objects (%) [2]: 0%
Population Mitochondria Different-Phenotype (%) [2]: 4%
Population Mitotic Cells (%) [2]: 0%
Population Normal (%) [2]: 99%
Population Pyknosed Nuclei (%) [2]: 5%
Population Tubulin-Different-Phenotype (%) [2]: 3%
Total Cell Count [2]: 156
Population Apoptotic (%) [3]: 77%
Population Fragmented Nuclei (%) [3]: 24%
Population Healthy Nuclei (%) [3]: 68%
Population Hoechst High Intensity Objects (%) [3]: 1%
Population Membrane Permeable-Phenotype (%) [3]: 3%
Population Mitochondria Different-Phenotype (%) [3]: 2%
Population Mitotic Cells (%) [3]: 22%
Population Normal (%) [3]: 98%
Population Pyknosed Nuclei (%) [3]: 6%
Population Tubulin-Different-Phenotype (%) [3]: 1%
Total Cell Count [3]: 266
Population Apoptotic (%) [4]: 50%
Population Fragmented Nuclei (%) [4]: 21%
Population Healthy Nuclei (%) [4]: 77%
Population Hoechst High Intensity Objects (%) [4]: 0%
Population Membrane Permeable-Phenotype (%) [4]: 15%
Population Mitotic Cells (%) [4]: 50%
Population Normal (%) [4]: 99%
Population Pyknosed Nuclei (%) [4]: 1%
Population Tubulin-Different-Phenotype (%) [4]: 15%
Total Cell Count [4]: 123
Population Apoptotic (%) [5]: 89%
Population Fragmented Nuclei (%) [5]: 25%
Population Healthy Nuclei (%) [5]: 67%
Population Hoechst High Intensity Objects (%) [5]: 1%
Population Membrane Permeable-Phenotype (%) [5]: 8%
Population Mitochondria Different-Phenotype (%) [5]: 5%
Population Mitotic Cells (%) [5]: 10%
Population Normal (%) [5]: 98%
Population Pyknosed Nuclei (%) [5]: 7%
Population Tubulin-Different-Phenotype (%) [5]: 4%
Total Cell Count [5]: 357
Population Apoptotic (%) [6]: 92%
Population Fragmented Nuclei (%) [6]: 18%
Population Healthy Nuclei (%) [6]: 74%
Population Hoechst High Intensity Objects (%) [6]: 0%
Population Membrane Permeable-Phenotype (%) [6]: 2%
Population Mitochondria Different-Phenotype (%) [6]: 4%
Population Mitotic Cells (%) [6]: 7%
Population Normal (%) [6]: 99%
Population Tubulin-Different-Phenotype (%) [6]: 2%
Total Cell Count [6]: 183
Population Apoptotic (%) [7]: 76%
Population Fragmented Nuclei (%) [7]: 21%
Population Healthy Nuclei (%) [7]: 72%
Population Hoechst High Intensity Objects (%) [7]: 2%
Population Membrane Permeable-Phenotype (%) [7]: 1%
Population Mitochondria Different-Phenotype (%) [7]: 1%
Population Mitotic Cells (%) [7]: 23%
Population Normal (%) [7]: 97%
Population Pyknosed Nuclei (%) [7]: 5%
Population Tubulin-Different-Phenotype (%) [7]: 1%
Total Cell Count [7]: 297
Population Apoptotic (%) [8]: 71%
Population Fragmented Nuclei (%) [8]: 22%
Population Hoechst High Intensity Objects (%) [8]: 1%
Population Membrane Permeable-Phenotype (%) [8]: 13%
Population Mitotic Cells (%) [8]: 28%
Population Normal (%) [8]: 98%
Population Pyknosed Nuclei (%) [8]: 4%
Population Tubulin-Different-Phenotype (%) [8]: 15%
Total Cell Count [8]: 160
Population Apoptotic (%) [9]: 82%
Population Fragmented Nuclei (%) [9]: 19%
Population Healthy Nuclei (%) [9]: 73%
Population Hoechst High Intensity Objects (%) [9]: 3%
Population Membrane Permeable-Phenotype (%) [9]: 5%
Population Mitochondria Different-Phenotype (%) [9]: 3%
Population Mitotic Cells (%) [9]: 17%
Population Normal (%) [9]: 96%
Population Pyknosed Nuclei (%) [9]: 6%
Population Tubulin-Different-Phenotype (%) [9]: 4%
Total Cell Count [9]: 515
Population Apoptotic (%) [10]: 84%
Population Fragmented Nuclei (%) [10]: 15%
Population Healthy Nuclei (%) [10]: 75%
Population Hoechst High Intensity Objects (%) [10]: 4%
Population Membrane Permeable-Phenotype (%) [10]: 7%
Population Mitochondria Different-Phenotype (%) [10]: 2%
Population Mitotic Cells (%) [10]: 15%
Population Normal (%) [10]: 95%
Population Pyknosed Nuclei (%) [10]: 9%
Population Tubulin-Different-Phenotype (%) [10]: 2%
Total Cell Count [10]: 296
Population Apoptotic (%) [11]: 79%
Population Fragmented Nuclei (%) [11]: 18%
Population Healthy Nuclei (%) [11]: 75%
Population Hoechst High Intensity Objects (%) [11]: 1%
Population Membrane Permeable-Phenotype (%) [11]: 2%
Population Mitochondria Different-Phenotype (%) [11]: 1%
Population Mitotic Cells (%) [11]: 20%
Population Normal (%) [11]: 98%
Population Pyknosed Nuclei (%) [11]: 5%
Population Tubulin-Different-Phenotype (%) [11]: 1%
Total Cell Count [11]: 414
Population Apoptotic (%) [12]: 77%
Population Fragmented Nuclei (%) [12]: 26%
Population Healthy Nuclei (%) [12]: 65%
Population Hoechst High Intensity Objects (%) [12]: 2%
Population Membrane Permeable-Phenotype (%) [12]: 8%
Population Mitochondria Different-Phenotype (%) [12]: 5%
Population Mitotic Cells (%) [12]: 22%
Population Normal (%) [12]: 97%
Population Pyknosed Nuclei (%) [12]: 8%
Population Tubulin-Different-Phenotype (%) [12]: 11%
Total Cell Count [12]: 215

From ChEMBL document CHEMBL5058577, “EUbOPEN Chemogenomics Library 2 (Multiplex)” (2022)
